Inconclusive results are not listed. Calls of active or inactive are those of the source.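 Rule for the calls: active = duplicate-averaged calcium signal falling below the mean of the agonist-only control wells less 5 SD; inactive = the rest, inconclusive results apart.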
test system: Transient receptor potential cation channel subfamily C member 4 (TRPC4beta), mouse; test: TRPC4 channel inhibitors, SAR follow-up, cell-based, HEK293 TRPC4beta/mu-opioid, Fluo-4 calcium flux, single concentration (AID 492988); conditions: DAMGO-evoked Fluo4 calcium flux, at 10 µM, active compounds read high
In short: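 system = HEK293 cells stably expressing TRPC4beta plus mu-opioid receptor | probe or stimulus = DAMGO, submaximal then ECmax | times = 110 s compound preincubation, 110 s submaximal DAMGO exposure | replicates = duplicate wells per compound | read-out = peak-minus-trough fluorescence over baseline, integrated ratio, mean % inhibition | detection = Fluo4 calcium-sensitive dye fluorescence, calcium flux | compound = single concentration per test compound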

SMILES	inhibition
Cc1cc(N2CCCC2)nc2ccc(F)cc12	91.3%
Cc1cc(N2CCCCC2)nc2ccc(F)cc12	72.9%
Cc1ccnc(N2CCCCC2)c1	50.8%
c1ccc(-c2cc(N3CCCC3)nc3ccccc23)cc1	79.9%
CCc1ccc2nc(N3CCCC3)cc(C)c2c1	91.5%
COCCN(C)c1cc(C)c2ccccc2n1	24.5% (inactive)
Cc1cc(N2CCCC(O)C2)nc2ccccc12 (centres undefined)	69.3%
Cc1cc(N2CCC(N3CCOCC3)CC2)nc2ccccc12	11.7% (inactive)
Cc1cc(N2CCCCC2)nc2ccccc12	90%
Cc1cc(N2CCN(c3ccccc3C#N)CC2)nc2ccccc12	42% (inactive)
FC(F)(F)c1cc(N2CCCC2)nc2ccccc12	-10.6% (inactive)
Cc1ccnc(N2CCCCC2)n1	38.2% (inactive)
Cc1ccc2nc(N3CCCC3)cc(C)c2c1	93%
Cc1cc(N2CCN(c3ccncc3)CC2)nc2ccccc12	29.5% (inactive)
Cc1cc(N2CCC[C@@H]2C)nc2ccccc12	90%
Cc1cc(N2CCCC2)nc2ccccc12	84.9%
FC(F)(F)c1cc(N2CCCCC2)nc2ccccc12	39.7% (inactive)

SMILES	inhibition
Cc1cc(N2CCN(C)CC2)nc2ccccc12	-157% (inactive)
CCN(CC)c1cc(C)c2ccccc2n1	61.2%
COc1ccccc1N1CCN(c2cc(C)c3ccccc3n2)CC1	72.2%
Cc1ccnc(N2CCCC2)c1	44.1%
Cc1cc(N2CC(C)CC(C)C2)nc2ccccc12 (centres undefined)	32.4% (inactive)
Cc1cc(N2CCOc3ccccc32)nc2ccccc12	63%
Cc1cc(N2CCN(c3ncccn3)CC2)nc2ccccc12	6.42% (inactive)
Cc1ccnc(N2CCCC2)n1	38% (inactive)
c1ccc(-c2cc(N3CCCCC3)nc3ccccc23)cc1	55.9%
Cc1cc(N2CCN(CC3CCCO3)CC2)nc2ccccc12 (centres undefined)	-51.3% (inactive)
COc1ccc(N2CCN(c3cc(C)c4ccccc4n3)CC2)cc1	-82.8% (inactive)
Cc1cc(N2CCCCC2)nc2c(C)cccc12	46.4%
Cc1cc(N2CCC(C)CC2)nc2ccccc12	91.6%
Cc1cc(N2CCOCC2)nc2ccccc12	42.6%
Cc1cc(N2CCNCC2)nc2ccccc12	-292% (inactive)
Cc1cc(N2CCCC2)nc2c(C)cccc12	70.1%
Cc1cc(N(C)CCN(C)C)nc2ccccc12	-249% (inactive)
